Experimental findings from ChEMBL document CHEMBL6177922, “Antibacterial activity of the structurally novel C-2 amine-substituted analogues based on quinoxaline” (RSC Med Chem, 2025) are described below.

Structures are written as SMILES. In brackets after ≈: the same amount, converted by molar mass. Activity calls are given as the source filed them. The rule behind the calls is not given here.

The test system of test [1] is Staphylococcus aureus. Nature of the test: Antibacterial activity against drug sensitive Staphylococcus aureus RN4220 assessed as reduction in bacterial growth by broth microdilution method. The class given is functional. Put shortly: (§1)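 MICs were determined by standard twofold serial broth microdilution in lysogeny broth (LB) medium.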
For orientation: Broth dilution looks for growth in wells or tubes with falling amounts of substance.

For test [2], the system named is Bacillus subtilis. Nature of the test: Antibacterial activity against drug sensitive Bacillus subtilis 168 assessed as reduction in bacterial growth by broth microdilution method. The class given is functional. The method in brief: as §1
Test [3] deals with Staphylococcus aureus. Nature of the test: Antibacterial activity against methicillin-resistant Staphylococcus aureus measured for 15 days. The class given is functional, organism-based. The following applies: time 15.0 day. The method in brief: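 Resistance development: MRSA serially subcultured in fresh medium starting from the initial MIC. MIC reassessed every 24 h over 24 days, alongside a reference antibiotic given in twofold dilutions.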

The test system of test [4] is Escherichia coli. As to the kind of experiment: Antibacterial activity against Escherichia coli measured for 15 days. The class given is functional, organism-based. The following applies: time 15.0 day. Put shortly: (§2)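 E. coli was serially subcultured in fresh medium, starting from the initial MIC. The MIC was redetermined every 24 h. A reference antibiotic was tested in parallel by twofold dilution. The regimen ran for 24 days in total.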

Test [5] deals with Escherichia coli. As to the kind of experiment: Antibacterial activity against Escherichia coli measured for 9 days. The class given is functional, organism-based. The following applies: time 9.0 day. Put shortly: as §2
In test [6] the test system is Staphylococcus aureus. As to the kind of experiment: Bactericidal activity against methicillin-resistant Staphylococcus aureus assessed as reduction in colony forming unit at 3 times MIC […] by time kill assay. The class given is functional.
Test [7] deals with Staphylococcus aureus. As to the kind of experiment: Bactericidal activity against methicillin-resistant Staphylococcus aureus at 2 times MIC incubated for 24 hrs by time kill assay. The class given is functional, organism-based. The method in brief:
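Time-kill: MRSA grown 24 h at 37 °C, adjusted to ~2 × 10^6 CFU mL-1, exposed at 2× or 3× MIC with shaking at 37 °C. Aliquots taken at 0.5–13 h, serially diluted 10-fold in PBS, plated on Mueller–Hinton agar, counted after 24 h at 37 °C. Duplicate.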

The subject of test [8] is Escherichia coli. Nature of the test: Bactericidal activity against Escherichia coli assessed as inhibition of bacterial growth at 3 times MIC incubated for 24 hrs by time kill assay. The class given is functional, organism-based. Put shortly: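 Time-kill assay: E. coli was precultured for […] at 37 °C and adjusted to about 2 × 10^6 CFU mL−1. It was exposed to 3× MIC at 37 °C with shaking. Samples were taken at 0.5–13 h, serially 10-fold diluted in PBS and plated on Mueller–Hinton agar, and colonies were counted after 24 h at 37 °C. Run in duplicate.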

The test system of test [9] is MCF7. Nature of the test: Cytotoxicity against human MCF7 cells assessed as inhibition of cell growth incubated for 24 hrs by MTT assay. The class given is functional, cell-based. The following applies: MCF7, 24 h. Put shortly: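 MTT assay with 24 h exposure of cells to the samples. IC50 is the concentration giving 50% growth inhibition, reported as mean ± S.D. of three independent experiments.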
In general terms: Formazan colour is commonly taken as a measure of viable cells.

Test [10] deals with Escherichia coli. Nature of the test: Antibiofilm activity against Escherichia coli assessed as reduction in number of viable cells at 2 times MIC incubated for 24 hrs. The class given is functional, organism-based. The method in brief: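 E. coli was grown to mid-log phase and adjusted to 2 × 10^6 CFU mL−1. Biofilms were grown for 48 h, then the spent medium was removed and loose cells were washed off with PBS. Compound was added at MIC, 2× MIC or 4× MIC for 24 h, with a sterile-medium control. Biofilms were dispersed with trypsin–EDTA, 10-fold dilutions were plated, and colonies were counted after 24 h as log10 CFU mL−1.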

In test [11] the test system is Staphylococcus aureus. Nature of the test: Antibacterial activity against methicillin-resistant Staphylococcus aureus assessed as reduction in viable bacterial count at 2 to 4 times MIC measured after 18 hrs. The class given is functional, organism-based.
Test [12] relates to Cell membrane. Nature of the test: Induction of cell membrane permeabilization in Escherichia coli assessed as increase in fluorescence intensity at 3 times MIC incubated for 8 hrs by PI staining based confocal laser scanning microscopic analysis. The class given is subcellular. Put shortly:
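Log-phase E. coli was washed and resuspended in PBS (10 mM, pH 7.2) at 2 × 10^6 CFU mL−1 (OD600 0.2–0.4). Cells were treated with 3× MIC for 8 h at 37 °C, with a PBS control, then stained with SYTO 9 and PI for 30 min in the dark and imaged by confocal microscopy. Run in duplicate.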

For test [13], the system named is Cell membrane. Nature of the test: Induction of cell membrane integrity in Escherichia coli assessed as increase in K+ efflux at 3 times MIC by absorption spectrophotometric analysis. The class given is subcellular. Put shortly: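 Mid-log E. coli (6 h culture) was suspended to about 2 × 10^6 CFU mL−1 in 10 mM HEPES pH 7.3 plus 5 mM glucose (1:1). Cells were incubated with 3× MIC at 37 °C for various times, with a PBS control. Supernatant K+ was measured by atomic absorption spectrophotometry. Run in duplicate.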

In test [14] the test system is Cell membrane. Nature of the test: Induction of cell membrane depolarization in Escherichia coli assessed as increase in fluorescence intensity at 3 times of MIC measured up to 15 hrs by DiSC3-5 dye based fluorescence analysis. The class given is subcellular. Put shortly:
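Mid-log E. coli (6 h culture) was resuspended in 100 mM KCl, 5 mM HEPES pH 7.3 and 5 mM glucose (1:1:1). Cells were loaded with DiSC3(5) at 8 μM final for 80 min at 37 °C, then exposed to 3× MIC. Fluorescence was read at ex 622 nm / em 670 nm, with a water control.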

The test system of test [15] is Staphylococcus aureus. Nature of the test: Antibacterial activity against methicillin-resistant Staphylococcus aureus infected in Kunming mouse corneal infection model assessed as reduction in viable bacterial count at 3 mg/ml, TOP administered 3 times daily for 1 week. The class given is functional, organism-based. Conditions: time 1.0 weeks. Put shortly: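 Corneal infection model: male and female Kunming mice (~20 g) immunosuppressed with daily i.p. cyclophosphamide for 3 days. Anesthetized with i.p. avertin (400 mg kg-1), corneas abraded and given 20 μL MRSA (6 × 10^7 CFU mL-1). From 24 h post-infection, treated by topical smear three times daily for one week. Controls: 5% glucose and 5% vancomycin. Six mice per group. Corneal viable counts measured.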

One may read the MIC as the lowest concentration found to suppress growth. As a reminder, the IC50 is the concentration that inhibits the measured activity by half. Consider `CC(C)(C)c1ccc(CCNc2nc3ccccc3nc2N)cc1`, for which the minimum inhibitory concentration (MIC) in [1] was determined as 4 µg/mL (≈ 12.5 µM); in test [2] it was 8 µg/mL (≈ 25 µM). Also, the result in test [3], in test [4], in test [5], in [8], in [10] and in test [11] was Active. Besides, the result in test [13] and in test [14] was Active. Also, in test [6], the Activity was more than 6 log10CFU/ml. The result in [7], in test [12] and in [15] was inactive. Besides, the IC50 in test [9] turned out to be 72.5 µg/mL (≈ 226 µM).
